From ChEMBL document CHEMBL1154420, “Role of a qnr-like gene in the intrinsic resistance of Enterococcus faecalis to fluoroquinolones” (2007)
≈ marks a conversion by molar mass, not a printed value. Calls of active or inactive are those of the source. No cut-off for these calls is given here.

Tests used:
[1] = test system: Enterococcus faecalis; assay: Antibacterial activity against Enterococcus faecalis JH2-2 containing ORI23 promoter by broth microdilution method; assay type: functional
Method in brief: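 Broth microdilution MIC in Mueller-Hinton broth per CA-SFM, three independent experiments; JH2-2 host carrying pORI23 vector. Narrow dilution series: ofloxacin 1–128 μg/ml (1, 1.5, 2 … 8, 16, 32, 64, 128), ciprofloxacin 0.5–64 μg/ml (0.5, 0.75, 1 … 4, 8, 16, 32, 64). Growth at 37°C.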

[2] = test system: Enterococcus faecalis; assay: Antibacterial activity against Enterococcus faecalis JH2-2-delta-pG1KT mutant by broth microdilution method; assay type: functional
[3] = test system: Enterococcus faecalis; assay: Antibacterial activity against Enterococcus faecalis JH2-2 containing ORI23::qnr-cat promoter mutant overexpressing qnr by broth microdilution method; assay type: functional
[4] = test system: Enterococcus faecalis; assay: Antibacterial activity against Enterococcus faecalis JH2-2-omega-pG1KT/pORI23::qnr-cat mutant with qnr gene complementation by broth microdilution method; assay type: functional
[5] = test system: Escherichia coli; assay: Antibacterial activity against Escherichia coli DH10B containing ORI23::qnr-cat promoter mutant by twofold dilution method; assay type: functional; conditions: K-12 substr. DH10B
Method in brief: (§1)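 Heterologous hosts carrying pORI23 or pORI23::qnr-cat (cat reporter downstream of qnr); MICs of ofloxacin, ciprofloxacin, levofloxacin, sparfloxacin and moxifloxacin by standard twofold dilution. Transformants selected on erythromycin 500 μg/ml plus chloramphenicol 20 μg/ml (E. coli DH10B) or erythromycin 5 μg/ml plus chloramphenicol 5 μg/ml (S. aureus, L. lactis). Blood-supplemented agar for L. lactis.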

[6] = test system: Staphylococcus aureus; assay: Antibacterial activity against Staphylococcus aureus RN4220 containing ORI23::qnr-cat promoter mutant by twofold dilution method; assay type: functional; method in brief: as §1
[7] = test system: Lactococcus lactis; assay: Antibacterial activity against Lactococcus lactis IL-1419 by twofold dilution method; assay type: functional
Method in brief: (§2)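 Heterologous-expression MIC by standard twofold dilution; L. lactis IL-1419 transformed with pORI23 vector or pORI23::qnr-cat by electroporation, selected on erythromycin 5 μg/ml plus chloramphenicol 5 μg/ml; routine growth at 37°C on TS agar with 10% horse blood.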

[8] = test system: Enterococcus faecalis; assay: Antibacterial activity against Enterococcus faecalis JH2-2-omega-pG1KT mutant with inactivated qnr gene by broth microdilution method; assay type: functional
[9] = test system: Lactococcus lactis; assay: Antibacterial activity against Lactococcus lactis IL-1419 containing ORI23 promoter by twofold dilution method; assay type: functional; method in brief: as §2
[10] = test system: Enterococcus faecalis; assay: Antibacterial activity against Enterococcus faecalis JH2-2 by broth microdilution method; assay type: functional
[11] = test system: Lactococcus lactis; assay: Antibacterial activity against Lactococcus lactis IL-1419 containing ORI23::qnr-cat promoter mutant by twofold dilution method; assay type: functional; method in brief: as §1
[12] = test system: Staphylococcus aureus; assay: Antibacterial activity against Staphylococcus aureus RN4220 containing ORI23 promoter by twofold dilution method; assay type: functional; method in brief: as §1
[13] = test system: Staphylococcus aureus; assay: Antibacterial activity against Staphylococcus aureus RN4220 by twofold dilution method; assay type: functional; method in brief: as §1
[14] = test system: Escherichia coli; assay: Antibacterial activity against Escherichia coli DH10B by twofold dilution method; assay type: functional; conditions: K-12 substr. DH10B; method in brief: as §1
[15] = test system: Escherichia coli; assay: Antibacterial activity against Escherichia coli DH10B containing ORI23 promoter by twofold dilution method; assay type: functional; conditions: K-12 substr. DH10B; method in brief: as §1
[16] = test system: Escherichia coli; assay: Inhibition of Escherichia coli DNA gyrase-mediated Escherichia coli pBR322 DNA supercoiling at 1 ug/mL by agarose gel electrophoresis
Method in brief: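 Supercoiling assay: 1 U purified E. coli gyrase with 0.5 μg relaxed pBR322 in 35 mM Tris-HCl pH 7.5, 24 mM KCl, 4 mM MgCl2, 2 mM DTT, 1.8 mM spermidine, 1 mM ATP, 6.5% glycerol, 0.1 mg/ml albumin; drug incubated 1 h 25°C then 30 min 37°C; topoisomers resolved on 1% agarose, ethidium bromide, 16 h at 3.5 V/cm.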

[17] = test system: Escherichia coli; assay: Inhibition of Escherichia coli DNA gyrase-mediated Escherichia coli pBR322 DNA supercoiling at 1 ug/mL in presence of 0.9 uM histidine6-tagged Enterococcus faecalis qnr protein preincubated before compound administration by agarose gel electrophoresis
Method in brief: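 Dialyzed C-terminal His6-tagged Qnr (from E. coli BL21(DE3), IPTG 1 mM, Ni-NTA purified, 0.9 μM) preincubated with E. coli gyrase 1 h at 25°C before drug; then 1 U gyrase, 0.5 μg relaxed pBR322, buffer with 1 mM ATP, pH 7.5, 37°C 30 min; readout by 1% agarose gel, ethidium bromide.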

[18] = test system: Enterococcus faecalis; assay: microbe, parasite or virus in culture; conditions: ATCC 29212

| Structure (SMILES) | MIC [1] [µg/mL] | MIC [2] [µg/mL] | MIC [3] [µg/mL] | MIC [4] [µg/mL] | MIC [5] [µg/mL] | MIC [6] [µg/mL] | MIC [7] [µg/mL] | MIC [8] [µg/mL] | MIC [9] [µg/mL] | MIC [10] [µg/mL] | MIC [11] [µg/mL] | MIC [12] [µg/mL] | MIC [13] [µg/mL] | MIC [14] [µg/mL] | MIC [15] [µg/mL] | Activity [16] | Activity [17] | MIC [18] [µg/mL] |
| --- | --- | --- | --- | --- | --- | --- | --- | --- | --- | --- | --- | --- | --- | --- | --- | --- | --- | --- |
| O=C(O)c1cn(C2CC2)c2cc(N3CCNCC3)c(F)cc2c1=O [CIPROFLOXACIN] | 2 (≈ 6.04 µM) | 1.75 (≈ 5.28 µM) | 8 (≈ 24.1 µM) | 8 (≈ 24.1 µM) | 0.032 (≈ 0.0966 µM) | 2 (≈ 6.04 µM) | 2 (≈ 6.04 µM) | 0.75 (≈ 2.26 µM) | 2 (≈ 6.04 µM) | 1.5 (≈ 4.53 µM) |  |  |  |  |  |  |  |  |
| C[C@H]1COc2c(N3CCN(C)CC3)c(F)cc3c(=O)c(C(=O)O)cn1c23.C[C@H]1COc2c(N3CCN(C)CC3)c(F)cc3c(=O)c(C(=O)O)cn1c23.O [LEVOFLOXACIN] |  |  |  |  | 0.125 | 1 | 0.5 |  | 0.5 |  | 2 | 0.25 | 0.25 |  |  |  |  |  |
| COc1c(N2C[C@@H]3CCCN[C@@H]3C2)c(F)cc2c(=O)c(C(=O)O)cn(C3CC3)c12 [MOXIFLOXACIN] |  |  |  |  | 0.032 (≈ 0.0797 µM) | 0.25 (≈ 0.623 µM) | 0.25 (≈ 0.623 µM) |  | 0.25 (≈ 0.623 µM) |  | 1 (≈ 2.49 µM) |  |  | 0.002 (≈ 0.00498 µM) | 0.002 (≈ 0.00498 µM) |  |  |  |
| CC1COc2c(N3CCN(C)CC3)c(F)cc3c(=O)c(C(=O)O)cn1c23 (centres undefined) [OFLOXACIN] | 3.5 (≈ 9.69 µM) | 3 (≈ 8.3 µM) | 32 (≈ 88.6 µM) | 32 (≈ 88.6 µM) | 0.125 (≈ 0.346 µM) | 2 (≈ 5.53 µM) | 1 (≈ 2.77 µM) | 1.5 (≈ 4.15 µM) | 1 (≈ 2.77 µM) | 3 (≈ 8.3 µM) | 4 (≈ 11.1 µM) | 0.5 (≈ 1.38 µM) | 0.5 (≈ 1.38 µM) |  |  | Active | inactive | 2 (≈ 5.53 µM) |
| C[C@@H]1CN(c2c(F)c(N)c3c(=O)c(C(=O)O)cn(C4CC4)c3c2F)C[C@H](C)N1 [SPARFLOXACIN] |  |  |  |  | 0.064 (≈ 0.163 µM) | 1 (≈ 2.55 µM) | 0.5 (≈ 1.27 µM) |  | 0.5 (≈ 1.27 µM) |  | 4 (≈ 10.2 µM) | 0.125 (≈ 0.319 µM) | 0.125 (≈ 0.319 µM) | 0.002 (≈ 0.0051 µM) | 0.004 (≈ 0.0102 µM) |  |  |  |
